# p97 ATPase inh: blocks human p97 ATPase activity | P55072 | recombinant p97 ATPase, Kinase-Glo ATP luminescence, 3 h | inhibition, % at 8 µM | actives 0.42% (n = 220,000) | AID 1481; in the data active means inhibition above about 15%;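 further: 0% = DMSO vehicle and 100% = wells lacking enzyme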
# Tb hexokinase: T. brucei hexokinase 1 inhibition; recombinant TbHK1, G6PDH-coupled NADH A340; inhibition, % at 10 µM; actives 0.11% (n = 220,000); AID 1430;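 active means inhibition of 50% or more in the single-dose primary screen; inactive means inhibition below 50%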
# RanGTP-Impb inh: inhibitors of RanGTP-importin-beta interaction, primary screen, biochemical, FRET, CFP-Ran, YFP-importin-beta, homogeneous. cell-free CFP-Ran/YFP-importin-beta FRET ratio. inhibition, % (concentration not given with the values). AID 2216. actives 1.1% (n = 300,000);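 active means more than half of the replicate wells show a fall in the fluorescence ratio signal beyond about 16%, limit read from the data, passing the limit was not always enough; inconclusive means exactly half of the replicate wells pass the set limit; inactive means fewer than half of replicates pass the limit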;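 further: 0% = DMSO wells and 100% = Ran loaded with GDP instead of GTP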
# Runt-SMMHC FRET: blocks binding of human RUNX1 Runt domain to CBFb-SMMHC | Q01196+Q13951 | Cerulean-Runt/Venus-CBFb-SMMHC FRET ratio 530/480, 1 h | inhibition, % at 20 µM | actives 0.74% (n = 220,000) | AID 1434;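 active means mean inhibition across duplicate retests at 20 µM reaching about 50%, limit read from the data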;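 further: 0% = DMSO wells and 100% = wells with excess untagged CBFb-SMMHC; inhibitors lower the FRET ratio by blocking Runt binding to CBFb-SMMHC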
# Target sequence (Q01196 whole entry, looked up, the tested form may be a part): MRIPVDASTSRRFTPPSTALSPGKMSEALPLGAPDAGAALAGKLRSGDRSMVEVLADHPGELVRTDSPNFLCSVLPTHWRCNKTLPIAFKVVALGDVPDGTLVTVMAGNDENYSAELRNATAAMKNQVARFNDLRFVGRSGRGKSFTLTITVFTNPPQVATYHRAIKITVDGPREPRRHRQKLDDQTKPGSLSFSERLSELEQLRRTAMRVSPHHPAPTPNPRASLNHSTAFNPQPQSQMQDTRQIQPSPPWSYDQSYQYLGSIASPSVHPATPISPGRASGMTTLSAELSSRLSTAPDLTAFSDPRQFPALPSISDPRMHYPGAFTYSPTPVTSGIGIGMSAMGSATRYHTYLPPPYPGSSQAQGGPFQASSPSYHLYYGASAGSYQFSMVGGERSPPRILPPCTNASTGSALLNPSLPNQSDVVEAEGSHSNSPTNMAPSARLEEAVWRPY
# Target sequence (Q13951 whole entry, looked up, the tested form may be a part): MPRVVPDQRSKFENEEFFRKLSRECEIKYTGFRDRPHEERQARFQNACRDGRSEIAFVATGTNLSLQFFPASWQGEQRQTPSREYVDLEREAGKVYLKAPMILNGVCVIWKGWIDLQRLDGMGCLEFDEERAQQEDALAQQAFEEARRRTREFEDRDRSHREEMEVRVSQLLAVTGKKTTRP
# Hck-Nef inh: inhibitors of human Hck kinase activated by Nef. P08631. Recombinant Hck-YEEI plus Nef, Z-Lyte FRET kinase assay. inhibition, % at 20 µM. actives 0.68% (n = 220,000);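 active means Hck-Nef kinase inhibition above about 50%, limit read from the data; inactive means inhibition below that limit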;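 further: 0% = DMSO with Hck plus Nef and 100% = Hck alone without Nef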
# Runt-CBFb FRET: blocks binding of human RUNX1 Runt domain to CBFb. Cerulean-Runt/Venus-CBFb FRET ratio 530/480, 1 h. inhibition, % at 20 µM. actives 0.46% (n = 220,000). AID 1496;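 active means inhibition over about 50% at 20 µM in the single-dose screen, limit read from the data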;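 further: 0% = DMSO wells and 100% = excess unlabeled CBFb competitor control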
#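 test system = Cerulean-Runt domain fusion protein, energy donor | probe or stimulus = Venus-CBFb binding partner, 100 nM | incubation = two 1 h room-temperature incubations shielded from light | detection = fluorescence energy transfer, 422 nm excitation, 530/480 nm emission | measure = loss of energy transfer signal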
# p97 inh conf: confirmation of human p97 ATPase inhibitors. recombinant p97 ATPase, Kinase-Glo ATP luminescence. actives 44% (n = 760). shares compounds with p97 ATPase inh. inhibition, % at 8 µM;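 active means percent inhibition of p97 ATPase above a set limit, the primary screen's mean plus 3 SD, cut at about 15% in these data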;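 further: 0% = DMSO wells and 100% = wells lacking p97 protein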
# An asterisk follows results filed as active; u = inconclusive; x = no result shown. Rows were chosen to be rich in hits. Some 2.1% of all compounds tested hit in one or more screens of this group.
SMILES,p97 ATPase inh,Tb hexokinase,RanGTP-Impb inh,Runt-SMMHC FRET,Hck-Nef inh,Runt-CBFb FRET,p97 inh conf
Cc1ccc(C(=O)OC(C)CN2CCN(C)CC2)cc1 (configuration not stated),3.2,-4.4,-3.1,-1.0,11.3,0.1,x
O=c1cc(CCl)[nH]c2nc3ccccc3n12,38.3*,-26.5,3.4,-1.8,33.3,0.3,38.2*
Cc1ccccc1CN1C2=NCCCN2c2ccccc21,15.4*,8.8,-6.6,-5.5,2.3,0.4,0.7
CN1CCN(CC(O)(c2ccc(Cl)cc2)c2ccc(Cl)cc2)CC1,-5.6,12.7,2.1,1.3,-7.5,-1.2,x
O=C1NN(c2ccc(Cl)c(Cl)c2)C(=O)/C1=C/c1cccc(OC(=O)c2cccs2)c1,19.2*,7.5,-2.9,-2.0,21.8,1.7,7.1
Cc1ccc(S(=O)(=O)N2CCOCC2)cc1C(=O)Nc1ccc(-c2cn3ccsc3n2)cc1,17.3*,-7.8,-0.4,-3.7,-4.8,0.7,21.3*
CC(C)c1ccc(NC(=O)C(c2ccccc2)N2CC(=O)Nc3ccccc32)cc1 (configuration not stated),15.5*,-11.8,1.6,-2.9,-4.2,1.8,5.9
CCN(CC)S(=O)(=O)c1ccc(OC)c(NC(=O)c2cc3c(=O)n4ccccc4nc3s2)c1,6.9,-16.4,2.1,-49.7,6.5,-100.0,x
Cn1cc(C(=O)CCl)c2ccccc21,40.4*,-6.8,2.1,-0.1,25.9,2.1,46.6*
Fc1ccccc1-c1nc(NCc2ccccc2)c2ccccc2n1,30.1*,-1.4,0.3,1.6,5.5,0.6,39.6*
Cc1ccc(/C=C2/SC(=O)NC2=S)o1,25.8*,-1.6,x,58.9*,40.0,26.4,14.8
CCC(=O)N1CCc2cc(S(=O)(=O)NC(C(=O)NC3CCCc4ccccc43)C(C)C)ccc21 (configuration not stated),-1.3,-4.2,6.0,6.2,1.8,-4.0,x
CCOc1c(Nc2ccccc2O)c(=O)c1=O,2.3,-26.3,-3.9,1.4,12.0,0.6,x
Cc1ccc(-c2cn3nc(C)c(C)nc3n2)cc1,4.0,-8.0,-0.5,62.6,-4.4,12.6,x
COc1ccc(NS(=O)(=O)c2cccc(C(=O)N/N=C(\C)c3ccncc3)c2)cc1,4.2,30.8,-4.5,29.7,6.5,0.5,x
Cc1c(C(=O)c2no[n+]([O-])c2C(=O)c2cnn(C)c2C)cnn1C,33.8*,-10.6,-0.2,28.6,1.1,36.0,36.2*
CCOc1ccc(-n2c3nc4ccccc4nc3c3c(=O)n(Cc4ccco4)cnc32)cc1,5.1,-8.0,x,x,-1.6,x,x
C(=N\Nc1nc2ccccc2[nH]1)/c1cccc2cccnc12,20.1*,-11.1,-2.1,-4.5,-3.8,1.7,3.5
S=C(Nc1ccc2nsnc2c1)N1CCCC1,20.6*,-9.4,-19.3,-58.8,19.4,0.6,8.1
Cn1cc(C(=O)c2cccc(Cl)c2)cc1/C=N\O,6.8,-9.6,-0.7,-2.3,-23.4,0.2,x
CCCC(NC(=O)Cc1c(C)c2c(cc(C)c3c(C)coc32)oc1=O)C(=O)O (configuration not stated),x,x,3.6,x,x,x,x
Cc1occc1-c1nnc(SCC(=O)c2c[nH]c3ccccc23)n1C,17.5*,-1.2,x,5.0,4.1,9.8,28.6*
CN1CCN(c2cc(-c3ccccc3)nc3cc(-c4ccc(F)cc4)nn23)CC1,-0.3,-26.0,0.3,2.9,7.2,-5.5,x
CC1=NN(c2ccc(Cl)c(C(=O)O)c2)C(=O)C1,33.5*,18.8,5.7,-0.8,4.3,1.9,6.2
CNC(=O)C1(C(F)(F)F)C/C(=C\CCO)CCCO1 (configuration not stated),x,x,-8.6,x,x,x,x
CCOC(=O)NC(=O)CSc1nc2ccccc2[nH]1,16.4*,4.0,-1.4,-0.2,16.8,-1.1,5.7
Cc1nc(S/C(=C\c2ccc(-c3ccc(C(=O)O)c(Cl)c3)o2)C(=O)O)n[nH]1,52.5*,-22.5,0.9,-36.1,38.8,-22.9,44.1*
CCCCn1nc2cc(C(=O)NCc3ccc(OC(F)(F)F)cc3)ccc2c1OC,16.0*,0.0,1.7,-4.3,0.3,x,3.3
COc1ccccc1NC1=C(Cl)C(=O)N(c2ccccc2)C1=O,17.4*,-28.3,-2.0,-1.5,-2.8,-2.7,27.1*

# Bioassay records (PubChem)
